pEC50: −log10 of the molar value.
Columns and labels:
Hepatitis B virus [1] = assay: Antiviral activity against HBV harboring RNA polymerase N236T mutant gene infected in human HuH7 cells assessed as decrease in viral transient transfection […]; format: functional, organism-based; conditions: Huh-7
Summary of the method: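 Lamivudine- and adefovir-resistant HBV mutants introduced into Huh7 cells by transient transfection. Compounds were tested in a 5-day assay.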

Hepatitis B virus [2] = assay: Antiviral activity against HBV harboring RNA polymerase L180M/M204V mutant gene infected in human HuH7 cells assessed as decrease in viral transient transfection after 5 days; conditions: Huh-7, 5 days
Hepatitis B virus [3] = assay: Antiviral activity against wild type HBV infected in human HuH7 cells assessed as decrease in viral transient transfection after 5 days; conditions: Huh-7, 5 days
Hepatitis B virus [4] = assay: Antiviral activity against HBV harboring RNA polymerase M204I mutant gene infected in human HuH7 cells assessed as decrease in viral transient transfection after 5 days; conditions: Huh-7, 5 days
Hepatitis B virus [5] = assay: Antiviral activity against HBV harboring RNA polymerase L180M mutant gene infected in human HuH7 cells assessed as decrease in viral transient transfection after 5 days; conditions: Huh-7, 5 days
Hepatitis B virus [6] = assay: Antiviral activity against HBV harboring RNA polymerase M204V mutant gene infected in human HuH7 cells assessed as decrease in viral transient transfection after 5 days; conditions: Huh-7, 5 days
Hepatitis B virus [7] = assay: Antiviral activity against HBV infected in human HepG2(2.2.15) cells assessed as decrease in extracellular viral DNA level after 24 hrs by blot hybridization assay; format: functional, organism-based; conditions: HepG2 2.2.15, 24 h
Summary of the method: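 Confluent 2.2.15 cells in RPMI 1640 with 2% FBS got nine consecutive daily doses, with medium replaced daily with drug-containing medium. Six wells per concentration over two replicate plates. Cells were pelleted from the medium, which was kept at 4°C and not frozen. Extracellular HBV DNA was quantified by blot hybridization 24 h after the last dose.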

[8] = Cytotoxicity against human HepG2(2.2.15) cells after 24 hrs by neutral red assay; format: cell-based
Summary of the method: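 2.2.15 cells, RPMI 1640 with 2% FBS, dosed daily for nine consecutive days. Viability was read by neutral red uptake, absorbance of internalized dye at 510, 24 h after the last treatment, three cultures per concentration.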

Hepatitis B virus [9] = assay: Antiviral activity against HBV infected in transgenic mouse assessed as decrease in liver viral DNA level at 4 mg/kg, po administered daily for 14 days measured post last dose; format: functional; conditions: for ED50: Hepatitis B virus, Liver, 336 h; for ED90: dose 4 mg/kg
Summary of the method: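 Homozygous male and female HBV transgenic mice (founder 1.3.32; 22.2 ± 2.8 g) received drug in distilled water by oral gavage, 0.1 ml/10 g, at 7 µmol/kg (4 mg/kg) daily for 14 days. About 0.1 g liver was lysed at necropsy, and DNA was extracted with phenol-chloroform. HBV DNA was measured by qPCR normalized to GAPDH, using duplicate CTs against a dilution standard curve, in relative units/µg cell DNA.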

[10] = Selectivity index, ratio of CC50 for human HepG2(2.2.15) cells to EC50 for HBV infected in human HepG2(2.2.15) cells
Summary of the method: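 Ratio from two 2.2.15 readouts after nine daily doses in RPMI/2% FBS. Extracellular HBV DNA was measured by quantitative blot hybridization and cytotoxicity by neutral red uptake (three cultures per concentration), both 24 h after the final dose.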

HepG2 [11] = assay: Drug metabolism in human HepG2 cells assessed as HPMPA uptake at 10 uM after 24 hrs; format: ADME, cell-based; conditions: hepg2, 24 h
Summary of the method: (§1)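 Nearly confluent HepG2 flasks got 14C-labeled drug (final 10 µM, 50 mCi/mmol) for 24 h. Cells were washed with cold PBS, lysed in water by two freeze-thaw cycles and sonication, then extracted with cold TCA (8% final) and centrifuged at 4°C. Supernatant was counted and analyzed by SAX ion-exchange HPLC, with metabolites assigned by retention versus reference standards.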

HepG2 [12] = assay: Drug metabolism in human HepG2 cells assessed as HPMPAp uptake at 10 uM after 48 hrs; format: ADME, cell-based; conditions: hepg2, 48 h
HepG2 [13] = assay: Drug metabolism in human HepG2 cells assessed as HPMPApp uptake at 10 uM after 24 hrs; format: ADME, cell-based; conditions: hepg2, 24 h; summary of the method: as §1
HepG2 [14] = assay: Drug metabolism in human HepG2 cells assessed as HPMPA uptake at 10 uM after 48 hrs; format: ADME, cell-based; conditions: hepg2, 48 h
HepG2 [15] = assay: Drug metabolism in human HepG2 cells assessed as unidentified metabolite uptake at 10 uM after 24 hrs; format: ADME, cell-based; conditions: hepg2, 24 h; summary of the method: as §1
HepG2 [16] = assay: Drug metabolism in human HepG2 cells assessed as unidentified metabolite uptake at 10 uM after 48 hrs; format: ADME, cell-based; conditions: hepg2, 48 h
HepG2 [17] = assay: Drug metabolism in human HepG2 cells assessed as HPMPAp uptake at 10 uM after 24 hrs; format: ADME, cell-based; conditions: hepg2, 24 h; summary of the method: as §1
HepG2 [18] = assay: Drug metabolism in human HepG2 cells assessed as HPMPApp uptake at 10 uM after 48 hrs; format: ADME, cell-based; conditions: hepg2, 48 h

Structure (SMILES) | pEC50 (Hepatitis B virus [7]) | EC90 (Hepatitis B virus [7]) [µM] | pEC50 (Hepatitis B virus [1]) | EC90 (Hepatitis B virus [1]) [µM] | pEC50 (Hepatitis B virus [2]) | EC90 (Hepatitis B virus [2]) [µM] | EC90 (Hepatitis B virus [3]) [µM] | pEC50 (Hepatitis B virus [4]) | EC90 (Hepatitis B virus [4]) [µM] | pEC50 (Hepatitis B virus [5]) | EC90 (Hepatitis B virus [5]) [µM] | pEC50 (Hepatitis B virus [6]) | EC90 (Hepatitis B virus [6]) [µM] | CC50 at 24 h [8] [µM] | ED50 (Hepatitis B virus [9]) [µmol/kg] | ED90 (Hepatitis B virus [9]) [µmol/kg] | Selectivity Index [10] | also measured
Nc1ccn([C@@H]2CS[C@H](CO)O2)c(=O)n1 [LAMIVUDINE] | – | – | 6.52 | 1.5 | < 4.00 | > 100 | 3 | < 4.00 | > 100 | 4.80 | 41 | < 4.00 | > 100 | – | – | – | – | –
CCCCCCCCCCCCCCCCCCOCCOP(=O)(O)CO[C@H](CO)Cn1cnc2c(N)ncnc21 | 7.12 | 0.211 | – | – | – | – | – | – | – | – | – | – | – | > 300 | 0.35 | 6.91 | >1422 | –
CC(C)(C)C(=O)OCOP(=O)(COCCn1cnc2c(N)ncnc21)OCOC(=O)C(C)(C)C [ADEFOVIR DIPIVOXIL] | – | – | 4.85 | 52 | 5.60 | 7.6 | 7 | 5.62 | 8 | 5.59 | 7.3 | 5.82 | 7.2 | – | 0.2 | 3.6 | – | pEC50 (Hepatitis B virus [3]): 5.70

More lines, main results first:

pEC50 (Hepatitis B virus [7]) | EC90 (Hepatitis B virus [7]) [µM] | Structure (SMILES) | pEC50 (Hepatitis B virus [1]) | EC90 (Hepatitis B virus [1]) [µM] | pEC50 (Hepatitis B virus [2]) | EC90 (Hepatitis B virus [2]) [µM] | EC90 (Hepatitis B virus [3]) [µM] | pEC50 (Hepatitis B virus [4]) | EC90 (Hepatitis B virus [4]) [µM] | pEC50 (Hepatitis B virus [5]) | EC90 (Hepatitis B virus [5]) [µM] | pEC50 (Hepatitis B virus [6]) | EC90 (Hepatitis B virus [6]) [µM] | CC50 at 24 h [8] [µM] | ED50 (Hepatitis B virus [9]) [µmol/kg] | ED90 (Hepatitis B virus [9]) [µmol/kg] | Selectivity Index [10] | also measured
7.23 | 0.181 | CC(C)CCCCCCCCCCCCCCOCCCOP(=O)(O)CO[C@H](CO)Cn1cnc2c(N)ncnc21 | – | – | – | – | – | – | – | – | – | – | – | > 300 | 0.082 | 2.96 | >1657 | –
5.92 | 5.05 | Nc1ncnc2c1ncn2C[C@@H](CO)OCP(=O)(O)O | – | – | – | – | – | – | – | – | – | – | – | > 300 | – | – | >60 | Drug uptake (HepG2 [11]): 26 pmol; Drug uptake (HepG2 [12]): 70 pmol; Drug uptake (HepG2 [13]): 34 pmol; Drug uptake (HepG2 [14]): 10 pmol; Drug uptake (HepG2 [15]): 33 pmol; Drug uptake (HepG2 [16]): 62 pmol; Drug uptake (HepG2 [17]): 27 pmol; Drug uptake (HepG2 [18]): 13 pmol

— ChEMBL document CHEMBL1649503, “Alkoxyalkyl esters of 9-(s)-(3-hydroxy-2-phosphonomethoxypropyl) adenine are potent and selective inhibitors of hepatitis B virus (HBV) replication in vitro and in HBV transgenic mice in vivo” (Antimicrob Agents Chemother, 2009)
